Assay results reported in ChEMBL document CHEMBL3588851, “Antiviral Matrine-Type Alkaloids from the Rhizomes of Sophora tonkinensis” (J Nat Prod, 2015).
Activity calls are given as the source filed them. The rule behind the calls is not given here.

Assays:
Coxsackievirus B3 [1] = experiment: Antiviral activity against coxsackievirus B3 infected in African green monkey Vero cells assessed as inhibition of virus-induced cytopathogenic effect at maximal nontoxic concentration dosed 1 hr after viral adsorption; type: functional, organism-based
Outline: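 Confluent Vero monolayers in 96-well plates infected with 100 TCID50 CVB3. After 1 h adsorption at 37 °C, cells washed with PBS. Then incubated at 37 °C in maintenance medium (MEM + 2% FBS) with or without compound, tested at its maximal nontoxic concentration.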

Influenza A virus [2] = experiment: Antiviral activity against influenza A virus (A/Hanfang/359/95(H3N2)) infected in MDCK cells assessed as inhibition of virus-induced cytopathogenic effect dosed 1 hr after viral adsorption; type: functional, organism-based
[3] = Cytotoxic activity against MDCK cells assessed as cytopathogenic effect incubated for 48 hrs; type: cell-based, Canis lupus familiaris; details: dog, read-out: TC50
Outline: (§1)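 Cells plated in 96-well plates; after 24 h, monolayers exposed to various concentrations of compound for 48 h at 37 °C, 5% CO2. Toxicity monitored by cytopathogenic effect (CPE). Median toxic concentration (TC50) calculated by the Reed and Muench method.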

[4] = Selectivity index, ratio of TC50 for […] MDCK cells to IC50 for influenza A virus (A/Hanfang/359/95(H3N2)); type: toxicity, cell-based; details: read-out: Selectivity Index
Outline: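 SI is TC50/IC50. TC50: MDCK cells were plated for 24 h, then exposed to graded compound concentrations for 48 h at 37 °C in 5% CO2, scored by CPE, and calculated by Reed–Muench. IC50 came from the H3N2-infected MDCK assay, with 1 h adsorption and then compound in MEM plus 2% FBS.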

Influenza A virus [5] = experiment: Antiviral activity against influenza A virus (A/Hanfang/359/95(H3N2)) infected in MDCK cells assessed as inhibition of virus-induced cytopathogenic effect at maximal nontoxic concentration dosed 1 hr after viral adsorption; type: functional, organism-based
[6] = Selectivity index, ratio of TC50 for African green monkey Vero cells to IC50 for coxsackievirus B3 infected in African green monkey Vero cells; type: toxicity, cell-based; details: read-out: Selectivity Index
Outline: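 SI = TC50/IC50. TC50 from 48 h CPE-monitored Vero toxicity, calculated by Reed and Muench. IC50 from Vero monolayers infected with 100 TCID50 CVB3, adsorbed 1 h at 37 °C, PBS-washed, then maintained in MEM + 2% FBS with compound at 37 °C.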

[7] = Cytotoxic activity against African green monkey Vero cells assessed as cytopathogenic effect incubated for 48 hrs; type: cell-based; details: chlorocebus sabaeus, read-out: TC50; outline: as §1
Coxsackievirus B3 [8] = experiment: Antiviral activity against coxsackievirus B3 infected in African green monkey Vero cells assessed as inhibition of virus-induced cytopathogenic effect dosed 1 hr after viral adsorption; type: functional, organism-based; details: Enterovirus B
Outline: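 Confluent Vero monolayers were infected with 100 TCID50 CVB3 and adsorbed for 1 h at 37 °C. They were then washed with PBS and kept at 37 °C in MEM plus 2% FBS, with or without a range of compound concentrations. Ribavirin served as positive control.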

Coxsackievirus B3 [9] = experiment: Antiviral activity against coxsackievirus B3 infected in African green monkey Vero cells assessed as inhibition of virus-induced cytopathogenic effect dosed 1 hr after viral adsorption relative to ribavirin; type: functional

| Compound | inhibition (Coxsackievirus B3 [1]) | IC50 (Influenza A virus [2]) [µM] | selectivity ratio [4] | inhibition (Influenza A virus [5]) | also measured |
| --- | --- | --- | --- | --- | --- |
| O=C1C=CC[C@@H]2[C@H]3CCC[N+]4([O-])CCC[C@@H](CN12)[C@@H]34 (some centres not stated) [OXYSOPHOCARPINE] | inactive | 403 | > 1.9 |  | CC50 at 48 h [3]: > 762 µM |
| O=C1CCC[C@@H]2[C@H]3CCC[N+]4([O-])CCC[C@@](O)(CN12)[C@@H]34 (some centres not stated) | inactive |  |  | inactive |  |
| O=C1[C@@H](O)CC[C@@H]2[C@H]3CCC[N+]4([O-])CCC[C@@H](CN12)[C@@H]34 (some centres not stated) | inactive |  |  | inactive |  |
| O=C1CCC[C@@H]2[C@H]3CCCN4CCC[C@@](O)(CN12)[C@@H]34 |  |  |  | inactive | selectivity ratio [6]: > 3; CC50 at 48 h [7]: > 757 µM; IC50 (Coxsackievirus B3 [8]): 252 µM |
| O=C1C=CC[C@@H]2[C@H]3CCC[N+]4([O-])CCC[C@@](O)(CN12)[C@@H]34 (some centres not stated) | inactive |  |  |  |  |
| O=C1C=C[C@@H](O)[C@@H]2[C@H]3CCCN4CCC[C@@H](CN12)[C@@H]34 | inactive | 242 | > 3.1 |  | CC50 at 48 h [3]: > 762 µM |
| O=C1C=C[C@@H](O)[C@@H]2[C@H]3CCC[N+]4([O-])CCC[C@@H](CN12)[C@@H]34 (some centres not stated) |  |  |  | inactive | Ratio IC50 (Coxsackievirus B3 [9]): 45; selectivity ratio [6]: 4.3; CC50 at 48 h [7]: 115 µM; IC50 (Coxsackievirus B3 [8]): 26.6 µM |
| O=c1cccc2n1C[C@@H]1CCCN3CCC[C@H]2[C@H]13 | inactive | 63.1 | 4.3 |  | CC50 at 48 h [3]: 273 µM |
| O=C1C=CC[C@@H]2[C@H]3C[C@H](O)CN4CCC[C@@H](CN12)[C@@H]34 |  |  |  | inactive | selectivity ratio [6]: > 3.9; CC50 at 48 h [7]: > 762 µM; IC50 (Coxsackievirus B3 [8]): 197 µM |
| NC(=O)c1ncn([C@@H]2O[C@H](CO)[C@@H](O)[C@H]2O)n1 [RIBAVIRIN] |  |  | 813 |  | selectivity ratio [6]: 6.8; IC50 (Coxsackievirus B3 [8]): 1200 µM |
| O=C1C=CC[C@@H]2[C@H]3CCCN4CCC[C@@H](CN12)[C@@H]34 | inactive |  |  | inactive |  |
| O=C1CC=C[C@@H]2[C@H]3CCCN4CCC[C@@](O)(CN12)[C@@H]34 | inactive |  |  | inactive |  |
| O=C1[C@@H](O)CC[C@@H]2[C@H]3CCCN4CCC[C@@H](CN12)[C@@H]34 |  |  |  | inactive | selectivity ratio [6]: 4.1; CC50 at 48 h [7]: 757 µM; IC50 (Coxsackievirus B3 [8]): 184 µM |
| O=C1CCC[C@@H]2[C@H]3CCCN4CCC[C@@H](CN12)[C@@H]34 | inactive |  |  | inactive |  |
| O=C1CCC[C@@H]2[C@H]3C[C@H](O)CN4CCC[C@@H](CN12)[C@@H]34 | inactive |  |  | inactive |  |
| O=C1C=C[C@H](O)[C@@H]2[C@H]3CCCN4CCC[C@@H](CN12)[C@@H]34 | inactive | 84.7 | 5.7 |  | CC50 at 48 h [3]: 479 µM |
| O=C1C=CC[C@@H]2[C@H]3CCCN4CCC[C@@](O)(CN12)[C@@H]34 | inactive | 440 | > 1.7 |  | CC50 at 48 h [3]: > 762 µM |
| O=C1CCC[C@@H]2[C@H]3CCC[N+]4([O-])CCC[C@@H](CN12)[C@@H]34 (some centres not stated) | inactive |  |  | inactive |  |
| CCOC(=O)C1=C[C@@H](OC(CC)CC)[C@H](NC(C)=O)[C@@H](N)C1 [OSELTAMIVIR] |  | 1.07 | 2870 |  |  |
